Measurements taken from the RNAGym collection of RNA variant scans (doi:10.1126/science.aae0568).
Fewer inactive variants are shown than the library holds.

B1: tRNA (parent)
chain: GUUCCGUUGGCGUAAUGGUAACGCGUCUCCCUCCUAAGGAGAAGACUGCGGGUUCGAGUCCCGUACGGAACG

Variants of: B1
Assay: yeast fitness relative to wild type (ratio to wild type); higher = fitter; tRNA-Arg(CCU), competitive growth, 37 C, YPD
How it was run: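 Changes in genotype frequencies gave Darwinian fitness relative to wild type. Frequencies were read by 100-nucleotide paired-end sequencing of gene amplicons before and after pooled Saccharomyces cerevisiae strains, carrying tRNA-Arg(CCU) gene variants at the native locus, were competed in YPD at 37°C for 24 hours in six replicates. A genotype was kept only with ≥ 100 starting reads, and estimates < 0.5 were set to 0.5.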

Going from GUACCGUUGGCGUAAUGGUAACGCGUCUCCCUCCCAAGGAGAAGACUGCGGGUUCGCGUCCCGUACGGAACG [U3A U35C A57C] to GUACCGUUGGCGUAAUGGUAACGCGUCUCCCUCCUAAGGAGAAGACUGCGGGCUCGAGUCCCGUACGGAACG [U3A U53C], the yeast fitness rises from at most 0.5 to 0.668.

First: GUACCGUUGGCGUAAUGGUAACGCGUCUCCCUCCUAAGGAGAAGACUGCGGGCCCGAGUCCCGUACGGAACG [U3A U53C U54C]
Second: GUACCGUUGGCGUAAUGGUAACGCGUCUCCCUCCUAAGGAGAAGACUGCGGGUACCAGUCCCGUACGGAACG [U3A U54A G56C]
The yeast fitness of the first is lower: at most 0.5 for the first, 0.767 for the second.

Going from GUCCCGUUGGCGUAAUGGUAACGCGUCUCCCUCCUAAGGAGAAGACUGCGGGUUCGAGUCCCGUACGGAACG [U3C] to GUCCCGUUGGCGUCAUGGUAGUGCGUCUCCCUCCUAUGGAGAAGACUGAGGGUUCGAGUGCCGUACGGAACG [U3C A14C A21G C22U A37U C49A C60G], the yeast fitness falls from 0.996 to at most 0.5.

Going from GUCCCGUUGGCGUCAUGGUAACGCGUCUCCCUCCUAAGGAGAAGCCUGCGGGUUCGAGUCCCGUCCGGAACG [U3C A14C A45C A65C] to GUCCCGUUGGCGUGAUGGUAACGCGUCUCCCUCCUAAGGAGAAGACUGCGGGUUCGAGUCCCGUACGGAACG [U3C A14G], the yeast fitness rises from at most 0.5 to 0.917.

GUCCCGUUGGCGUGAUGGUAAAGCGUGUCCCUCCUAAGCAGAAGACUGCGGGUUCGAGUCCGGUACGGAACG [U3C A14G C22A C27G G39C C62G] and GUCCCGUUGGCGUGAUGGUAACGAGUCUCCCUCCUAAGGAGAAAACUGCGGGUUCGAGUCCCGUCCGGAACG [U3C A14G C24A G44A A65C] cannot be ordered by yeast fitness: at most 0.5 for the first, at most 0.5 for the second.

First: GUCCCGUUGGCGUGAUGGUAACGCGUCUCUCUCCUAAGGAGAAGCGUGCGGGUUCGAGUCCCGUACGGCACG [U3C A14G C30U A45C C46G A69C]
Second: GUCCCGUUGGCGUUAUGGUAACGCGUCUCCCUCCUAAGGAGAAGACUGCGGGUUCGAGUCCCGUACGGAACG [U3C A14U]
The yeast fitness of the first is lower: at most 0.5 for the first, 0.639 for the second.

GUCCCGUUGGCGUUAUGGUCACGGGUCUCCCUCCUAAGGAGAAGACUGCGGGUUUGAGUCCCGUACGGCACG [U3C A14U A20C C24G C55U A69C] and GUCCCGUUGGCGUUAGGGAAACGCGUCUCCCUCCUAAGGAGGAGACUGCGGGUUCGAGUCGCGUACGGAACG [U3C A14U U16G U19A A42G C61G] cannot be ordered by yeast fitness: at most 0.5 for the first, at most 0.5 for the second.

Compared with GUCCCGUUGGCGUACUGGUAACGCGUCUCCCUCCUAAGGAGAAGACUGCGGGUUCGAGUCCCGUACGGAACG [U3C A15C], GUCCCGUUGGCGUACUGGUGACGCGUCUCCCUCCUAAGGAGAAGACUGCGGGUUCGAGUCCCGUACGGAACG [U3C A15C A20G] is lower in yeast fitness: 0.695 for the first, at most 0.5 for the second.

GUCCCGUUGGCGUACUGGUAACGCGUCUCCCUCCUCAGGAGAAGACAGCGGGUUCGAGUCCGGUACGGAACG [U3C A15C A36C U47A C62G] and GUCCCGUUGGCGUACUGGUAACGCGUCUCCCUCCUUAGGAGAAGACUGCGGGUUCGAGUCCCGUACGGAACG [U3C A15C A36U] cannot be ordered by yeast fitness: at most 0.5 for the first, at most 0.5 for the second.

GUCCCGUUGGCGUACUCGUAACGAGUCUCCUUCCCAAGGAGAAGACUGCGGGUUCGAGUCCCGUACGAAACG [U3C A15C G17C C24A C31U U35C G68A] and GUCCCGUUGGCGUACUGGUAACGCGUCUCCCUCCUAAAGAGAAGACUGCGGGUACGUGUCCCGUACGGAACG [U3C A15C G38A U54A A57U] cannot be ordered by yeast fitness: at most 0.5 for the first, at most 0.5 for the second.

GUCCCGUUGGCGUAGUGGUAACGCGUCUACCUCCUAAGGUGAAGACUGCGGGUUGGAGUCGCGUACGGAACG [U3C A15G C29A A40U C55G C61G] and GUCCCGUUGGCGUAGUGGUAACGCGUCUCGCUCCUAAGGAGAAGACUGCGGGUUCAAGUCCCCUACAGAACG [U3C A15G C30G G56A G63C G67A] cannot be ordered by yeast fitness: at most 0.5 for the first, at most 0.5 for the second.

First: GUCCCGUUGGCGUAUUGGUAACGCGUCUCUCUCCUAAGGAGAAGACUGCGGGUUCGAGUCCCGUACGGAACG [U3C A15U C30U]
Second: GUCCCGUUGGCGUAUCGGUAACGCGUCUCCCUCUUAAGGAGAGGACUGCGGGUUCGAGUCCCGUACGGAACG [U3C A15U U16C C34U A43G]
The yeast fitness of the first is higher: 0.57 for the first, at most 0.5 for the second.

Compared with GUCCCGUUGGCGUAUGGGAAACGCGUCUCCCUCCUAAGGAGACGACUGCGGGUUCGUGUCCCGUACGGAACG [U3C A15U U16G U19A A43C A57U], GUCCCGUUGGCGUAAUGGUCACGCGUCUCCCUCCUAAGGAGAAGAUUGCGGGUUCGAGUCCCGUACGGAACG [U3C A20C C46U] is higher in yeast fitness: at most 0.5 for the first, 1.06 for the second.

Going from GUCCCGUUGGCGUAAUGGUCACCCGUCUCCCUCCUAAGGAGAAGACUGCGGGUUCGAGUCCCGUACGGAACG [U3C A20C G23C] to GUCCCGUUGGCGUAAUGGUGACGCGUCUCCCUCCUAAGGAGAAGACUGCGGGUUCGAGUCCCGUACGGAACG [U3C A20G], the yeast fitness rises from at most 0.5 to 0.917.

Going from GUCCCGUUGGCGUAAUGGUGACGCGUCUCCCUUCUAAGGGGAAGACUGCGGGUUCGAGUCCGGUACGGAUCG [U3C A20G C33U A40G C62G A70U] to GUCCCGUUGGCGUAAUGGUGACGCGUCUCCCUCCUAAGGAGAAGACUGCGGGUUCGAGCCCCGUACGGCACG [U3C A20G U59C A69C], the yeast fitness rises from at most 0.5 to 0.79.

Compared with GUCCCGUUGGCGUAAUGGUUACGCGUCUCCCUCCUAAGGAGAAGACUGCGGGUUCGAGUCCCGUACGGCACG [U3C A20U A69C], GUCCCGUUGGCGUAAUGGUUACGCGUCUCCCUCCUAAGGAGAAGACUGCGGGUUCGAGUCCCGUACGGACCG [U3C A20U A70C] is lower in yeast fitness: 0.749 for the first, 0.59 for the second.

Going from GUCCCGUUGGCGUAAUGGUUACGCGUCUCGCUUCUAAGGAGAAGACUGCGGGUUCGACUCCCGUACGGAACG [U3C A20U C30G C33U G58C] to GUCCCGUUGGCGUAAUGGUUACGCGUCUCCCUCCUAAGGAGAAGACUGCGGGUUCGAGUCCCGUACGUGACG [U3C A20U G68U A69G], the yeast fitness rises from at most 0.5 to 0.99.

GUCCCGUUGGCGUAAUGGUACUGCGUCUCCUUUCUAAGGAGAAGACUGCGGGUUCGAGUCCCGUACGGAACG [U3C A21C C22U C31U C33U] and GUCCCGUUGGCGUAAUGGUAGCGCGUCUGCCUCCUAAGGAGAAGACUGCGGGUUCGAGUCCCGUACGGAACG [U3C A21G C29G] cannot be ordered by yeast fitness: at most 0.5 for the first, at most 0.5 for the second.

GUCCCGUUGGCGUAAUGGUAGCGCGUCUCACUGCUAAGGAGAAGACUGCGGGUUCGAGACCCGUAUGGAACG [U3C A21G C30A C33G U59A C66U] showed a yeast fitness of at most 0.5.
